By inhibition is commonly meant the change of the read-out against control, counted positive when it falls.

Structures are written as SMILES. Activity calls are given as the source filed them. The calls are words filed in the database; no cut-off is given here. A value given as a limit tells only on which side of the number the result lay.

Assay [1] deals with A-375. Description: Antimigratory activity against human A375 cells at 50 uM after 24 hrs in presence cancer associated fibroblast by 2D-migration assay. The class given is functional, cell-based. An outline of the steps: (§1)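 A375 cells incubated under hypoxia (1% O2) with conditioned medium from CAFs (derived ex vivo from aggressive human melanoma) or HDFs, with or without 50 μM compound. Cells then assayed for 2D migration or invasion through reconstituted Matrigel barrier in Boyden chambers.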

The subject of assay [2] is A-375. Description: Antiinvasion activity in human A375 cells at 50 uM after 24 hrs in presence of cancer associated fibroblast by Boyden invasion assay. The format is functional, cell-based. An outline of the steps:
as §1

Assay [3] relates to A-375. Description: Inhibition of cell invasion in human A375 cells at 50 uM after 24 hrs by Boyden invasion assay in presence of 10% serum. The class given is functional. To be noted: A-375, 24 h. An outline of the steps:
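Cells treated with 50 μM compound, then placed in Boyden chambers (8 μm pores) with Matrigel 3D barrier and allowed to invade toward 10% serum for 24 h. Cells crossing the filter counted. At least three independent experiments; mean and SD.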

Assay [4] deals with A-375. Description: Inhibition of cell migration in human A375 cells at 50 uM after 24 hrs by 2D-migration assay in presence of 10% serum. To be noted: A-375, 24 h. The format is functional. An outline of the steps: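 Cells treated with 50 μM compound, then allowed to migrate 24 h toward 10% serum chemoattractant. Cells counted in a randomly chosen field per filter. At least three independent experiments; mean and SD.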

Assay [5] relates to A-375. Description: Inhibition of cell adhesion in human A375 cells at 50 uM measured from 1 to 3 hrs in presence of fibronectin by crystal violet staining based assay. The class given is functional. An outline of the steps:
(§2)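 A375 cells treated with 50 μM compound, then allowed to adhere to fibronectin-coated dishes for varying times up to 4 h, with no-fibronectin comparison. Percentage of adhered cells scored by crystal violet. At least three independent experiments; mean and SD.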

A short description of assay [6]: Antitumor activity against mouse B16F10 cells xenografted in C57BL/6 mouse assessed as reduction in tumor volume at 400 ug, ip administered on day 0 to 72 followed by tumor implantation on day 69 measured every 2 to 3 days relative to PBS-treated control. On the set-up: scale not given: the % may be the effect or the level left.
The test system of assay [7] is A-375. Description: Inhibition of cell adhesion in human A375 cells at 50 uM measured after 4 hrs in presence of fibronectin by crystal violet staining based assay. The format is functional. As to conditions: A-375, 4 h. An outline of the steps: as §2
Assay [8] deals with A-375. Description: Induction of apoptosis in serum-starved human A375 cells after 24 hrs by AnnexinV/PI-staining based flow cytometric analysis. The format is functional, cell-based. An outline of the steps:
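A375 cells serum-starved, detached and held in suspension for 24 h with compound. Apoptotic fraction measured by Annexin V–PI staining. At least three independent experiments; mean and SD.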
(A flow cytometer gives signals particle by particle.)

Take `CCCOc1c2cc(CCCn3cc(CCO[C@H]4O[C@H](CO)[C@H](O)C5=C4SC[C@]4(C[C@@H](O)[C@@H](O)[C@@H]([C@@H](O)CO)O4)O5)nn3)cc1Cc1cc(CCCn3cc(CCO[C@H]4O[C@H](CO)[C@H](O)C5=C4SC[C@]4(C[C@@H](O)[C@@H](O)[C@@H]([C@@H](O)CO)O4)O5)nn3)cc(c1OCCC)Cc1cc(CCCn3cc(CCO[C@H]4O[C@H](CO)[C@H](O)C5=C4SC[C@]4(C[C@@H](O)[C@@H](O)[C@@H]([C@@H](O)CO)O4)O5)nn3)cc(c1OCCC)Cc1cc(CCCn3cc(CCO[C@H]4O[C@H](CO)[C@H](O)C5=C4SC[C@]4(C[C@@H](O)[C@@H](O)[C@@H]([C@@H](O)CO)O4)O5)nn3)cc(c1OCCC)C2`: the result in the assay with A-375 [1] and with A-375 [2] was Active.

Consider `CC(C)=NOCC(=O)NCCCC[C@@H]1NC(=O)[C@H](CCCCNC(=O)CCCCC(=O)NCCCCCCO[C@H]2O[C@H](CO)[C@H](O)C3=C2SC[C@]2(C[C@@H](O)[C@@H](O)[C@@H]([C@H](O)CO)O2)O3)NC(=O)CNC(=O)[C@@H]2CCCN2C(=O)[C@H](CCCCNC(=O)CCCCC(=O)NCCCCCCO[C@@H]2O[C@@H](CO)[C@@H](O)C3=C2SC[C@@]2(C[C@@H](O)[C@@H](O)[C@@H]([C@H](O)CO)O2)O3)NC(=O)[C@H](C)NC(=O)[C@H](CCCCNC(=O)CCCCC(=O)NCCCCCCO[C@H]2O[C@H](CO)[C@H](O)C3=C2SC[C@]2(C[C@H](O)[C@H](O)[C@H]([C@@H](O)CO)O2)O3)NC(=O)CNC(=O)[C@@H]2CCCN2C(=O)[C@H](CCCCNC(=O)CCCCC(=O)NCCCCCCO[C@@H]2O[C@@H](CO)[C@@H](O)C3=C2SC[C@@]2(C[C@H](O)[C@H](O)[C@H]([C@@H](O)CO)O2)O3)NC1=O`, for which the result with A-375 [1], with A-375 [2] and in the assay with A-375 [8] was Active. Moreover, the inhibition at 50 µM in the assay with A-375 [3] was 30%; with A-375 [4] it was 30%; in the assay with A-375 [5] it was ≤ 30%; in the assay on A-375 [7] it was 50%. In addition, the Activity in assay [6] is >50%.

The values are drawn from ChEMBL document CHEMBL3774344, “Role of a Preorganized Scaffold Presenting Four Residues of a GM-3 Lactone Mimetic on Melanoma Progression” (2016).
